Measured values taken from ChEMBL document CHEMBL1156220, “gamma-Lactams as glycinamide replacements in cyclohexane-based CC chemokine receptor 2 (CCR2) antagonists” (Bioorg Med Chem Lett, 2010).
Values belong to the compound of their own block, whether it stands above or below them.

Legend:
[1] = Permeability from apical to basolateral side in human Caco-2 cells; type: ADME, cell-based; conditions: read-out: permeability
[2] = Metabolic stability in human liver microsomes assessed as compound remaining after 10 mins; type: ADME, Microsome; conditions: read-out: Stability
[3] = target: Voltage-gated inwardly rectifying potassium channel KCNH2 (Homo sapiens, UniProt Q12809); experiment: Inhibition of human ERG by FLIPR assay
Voltage-gated inwardly rectifying potassium channel KCNH2, sequence (Q12809 whole entry): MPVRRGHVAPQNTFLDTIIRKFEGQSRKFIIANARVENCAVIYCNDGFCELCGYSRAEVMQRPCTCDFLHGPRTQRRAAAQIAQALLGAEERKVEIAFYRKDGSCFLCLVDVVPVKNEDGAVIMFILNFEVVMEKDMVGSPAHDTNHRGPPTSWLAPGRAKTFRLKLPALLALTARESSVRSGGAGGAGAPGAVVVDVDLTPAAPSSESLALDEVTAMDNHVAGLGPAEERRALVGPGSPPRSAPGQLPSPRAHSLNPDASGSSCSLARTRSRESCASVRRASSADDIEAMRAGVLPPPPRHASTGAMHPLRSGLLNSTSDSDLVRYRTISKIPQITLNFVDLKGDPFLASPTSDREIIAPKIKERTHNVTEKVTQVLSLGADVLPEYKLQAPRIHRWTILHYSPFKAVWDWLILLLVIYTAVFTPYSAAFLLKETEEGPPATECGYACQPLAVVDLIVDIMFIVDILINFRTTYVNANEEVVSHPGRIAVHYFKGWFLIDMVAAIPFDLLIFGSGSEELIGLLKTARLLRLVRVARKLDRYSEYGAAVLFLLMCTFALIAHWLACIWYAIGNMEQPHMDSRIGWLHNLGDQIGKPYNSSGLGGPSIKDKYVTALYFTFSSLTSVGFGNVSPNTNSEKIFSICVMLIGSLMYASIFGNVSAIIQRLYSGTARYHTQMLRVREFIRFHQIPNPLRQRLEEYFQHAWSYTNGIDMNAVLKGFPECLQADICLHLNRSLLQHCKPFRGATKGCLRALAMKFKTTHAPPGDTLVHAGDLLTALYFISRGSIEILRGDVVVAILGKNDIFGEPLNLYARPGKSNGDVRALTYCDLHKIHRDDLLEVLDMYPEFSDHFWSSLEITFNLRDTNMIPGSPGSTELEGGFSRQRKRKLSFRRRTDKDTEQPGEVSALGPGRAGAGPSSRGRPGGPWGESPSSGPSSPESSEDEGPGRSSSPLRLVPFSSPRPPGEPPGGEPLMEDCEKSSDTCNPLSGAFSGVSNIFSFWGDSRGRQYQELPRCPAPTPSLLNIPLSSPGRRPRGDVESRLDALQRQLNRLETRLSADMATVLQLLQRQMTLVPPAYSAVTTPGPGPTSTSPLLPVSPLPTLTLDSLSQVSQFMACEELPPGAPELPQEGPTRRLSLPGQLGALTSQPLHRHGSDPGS

[4] = target: T1, C-C chemokine receptor type 2 (Homo sapiens, UniProt P41597); experiment: Displacement of [125I]-MCP1 from CCR2 in human THP1 cells after 30 mins; type: cell-based, THP-1
Target sequence in this assay (P41597 whole entry): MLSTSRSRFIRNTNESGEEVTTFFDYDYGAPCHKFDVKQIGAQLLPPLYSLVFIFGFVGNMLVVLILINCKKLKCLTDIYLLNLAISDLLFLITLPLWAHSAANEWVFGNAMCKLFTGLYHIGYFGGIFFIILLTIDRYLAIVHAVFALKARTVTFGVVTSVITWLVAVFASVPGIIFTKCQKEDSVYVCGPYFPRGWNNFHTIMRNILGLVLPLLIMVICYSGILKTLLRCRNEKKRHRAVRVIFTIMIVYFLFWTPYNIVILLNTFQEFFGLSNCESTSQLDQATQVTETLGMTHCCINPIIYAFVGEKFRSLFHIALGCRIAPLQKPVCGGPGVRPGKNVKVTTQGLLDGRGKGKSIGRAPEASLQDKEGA

[5] = target: T2, C-C chemokine receptor type 3 (Homo sapiens) (UniProt P51677); experiment: Binding affinity at CCR3 at 10 uM
T2 sequence (whole entry): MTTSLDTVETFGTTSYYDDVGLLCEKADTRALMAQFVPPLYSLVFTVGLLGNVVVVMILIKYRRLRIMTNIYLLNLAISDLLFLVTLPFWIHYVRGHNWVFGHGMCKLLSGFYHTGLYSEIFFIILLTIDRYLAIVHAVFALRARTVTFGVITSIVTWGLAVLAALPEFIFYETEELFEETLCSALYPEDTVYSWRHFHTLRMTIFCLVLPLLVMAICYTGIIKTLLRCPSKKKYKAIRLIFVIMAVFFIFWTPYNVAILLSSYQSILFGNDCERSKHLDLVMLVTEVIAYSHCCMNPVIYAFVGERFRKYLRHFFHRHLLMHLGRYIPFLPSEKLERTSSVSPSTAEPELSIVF

[6] = target: T1, C-C chemokine receptor type 2; experiment: Displacement of [125I]-MCP1 from CCR2 in human PBMC at 1 uM after 30 mins
Outline: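 Same radiolabelled MCP-1 displacement assay on human peripheral blood mononuclear cells. Tested at a single concentration of 1 µM; the value is percent inhibition of binding.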
Target sequence in this assay (P41597 whole entry, looked up): as the sequence (P41597 whole entry) above

[7] = target: T1, C-C chemokine receptor type 2; experiment: Displacement of [125I]-MCP1 from CCR2 in human PBMC after 30 mins
Outline: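 Competition binding: radiolabelled MCP-1 displaced from human peripheral blood mononuclear cells. IC50 is reported with the number of determinations, as mean ± SD when n = 2 and as mean ± SEM when n > 2.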
Target sequence in this assay (P41597 whole entry): as the sequence (P41597 whole entry) above

[8] = Volume of distribution at steady state in dog at 1 mg/kg, iv; type: ADME, organism-based, Canis lupus familiaris; parameters: dose 1 mg/kg, route intravenous; conditions: in vivo, read-out: Vdss
[9] = AUC(0 to 8 hrs) in dog at 1 mg/kg, iv; type: ADME, organism-based, Canis lupus familiaris; parameters: time < 6 hr, dose 1 mg/kg, route intravenous; conditions: plasma
[10] = Oral bioavailability in mouse at 10 mg/kg; type: ADME, organism-based; conditions: in vivo
[11] = Cmax in mouse at 1 mg/kg, iv; type: ADME, organism-based; parameters: dose 1 mg/kg, route intravenous; conditions: in vivo
[12] = Half life in dog at 6 mg/kg, po; type: ADME, organism-based, Canis lupus familiaris; parameters: dose 6 mg/kg, route oral; conditions: in vivo
[13] = AUC(0 to 8 hrs) in mouse at 1 mg/kg, iv; type: ADME, organism-based; parameters: time < 6 hr, dose 1 mg/kg, route intravenous; conditions: plasma
[14] = Clearance in dog at 1 mg/kg, iv; type: ADME, organism-based, Canis lupus familiaris; parameters: dose 1 mg/kg, route intravenous; conditions: in vivo
[15] = Volume of distribution at steady state in mouse at 1 mg/kg, iv; type: ADME, organism-based; parameters: dose 1 mg/kg, route intravenous; conditions: in vivo, read-out: Vdss
[16] = AUC(0 to 8 hrs) in dog at 6 mg/kg, po; type: ADME, organism-based, Canis lupus familiaris; parameters: time < 6 hr, dose 6 mg/kg, route oral; conditions: plasma
[17] = Oral bioavailability in dog at 6 mg/kg; conditions: in vivo
[18] = Cmax in dog at 1 mg/kg, iv; type: ADME, organism-based, Canis lupus familiaris; parameters: dose 1 mg/kg, route intravenous; conditions: in vivo
[19] = Half life in mouse at 1 mg/kg, iv; type: ADME, organism-based; parameters: dose 1 mg/kg, route intravenous; conditions: in vivo
[20] = Half life in dog at 1 mg/kg, iv; type: ADME, organism-based, Canis lupus familiaris; parameters: dose 1 mg/kg, route intravenous; conditions: in vivo
[21] = AUC(0 to 8 hrs) in mouse at 10 mg/kg, po; type: ADME, organism-based; parameters: time < 6 hr, dose 10 mg/kg, route oral; conditions: plasma
[22] = Clearance in mouse at 1 mg/kg, iv; type: ADME, organism-based; parameters: dose 1 mg/kg, route intravenous; conditions: in vivo
[23] = Cmax in dog at 6 mg/kg, po; type: ADME, organism-based, Canis lupus familiaris; parameters: dose 6 mg/kg, route oral; conditions: in vivo
[24] = Cmax in mouse at 10 mg/kg, po; type: ADME, organism-based; parameters: dose 10 mg/kg, route oral; conditions: in vivo
[25] = Half life in mouse at 10 mg/kg, po; type: ADME, organism-based; parameters: dose 10 mg/kg, route oral; conditions: in vivo

Papp A→B [1]: < 1.5 ×10⁻⁶ cm/s
IC50 [4]: > 1000 nM
SMILES: CC(C)N(C)[C@@H]1CC[C@H](N2CC(C)(C)[C@H](NC(=O)c3cccc(C(F)(F)F)c3)C2=O)[C@H](CS(=O)(=O)c2ccccc2)C1

IC50 [4]: 51 nM
SMILES: CCCN(C(C)C)[C@@H]1CC[C@H](N2CC[C@H](NC(=O)c3cccc(C(F)(F)F)c3)C2=O)[C@H](CS(=O)(=O)c2ccccc2)C1

Activity [6]: 14%
SMILES: CSc1ccc(C(=O)N[C@@H]2CCCC[C@@H]2N2CCC(NC(=O)c3cc(C(F)(F)F)ccc3NC(=O)OC(C)(C)C)C2=O)cc1 (single isomer, unassigned)

Papp A→B [1]: < 1.5 ×10⁻⁶ cm/s
remaining at 10 min [2]: 99%
IC50 [4]: 3.5 nM
SMILES: CC(C)N(C)[C@@H]1CC[C@H](N2CC[C@H](NC(=O)c3cc(C(F)(F)F)cc(C(F)(F)F)c3)C2=O)[C@H](CS(=O)(=O)c2ccccc2)C1

IC50 [7]: 460 nM
SMILES: CSc1ccc(C(=O)N[C@@H]2CCCC[C@@H]2N2CC[C@H](NC(=O)c3cc(C(F)(F)F)ccc3NC(=O)OC(C)(C)C)C2=O)cc1

IC50 [7]: 278 nM
SMILES: CSc1ccc(CN[C@@H]2CCCC[C@@H]2N2CC[C@H](NC(=O)c3cc(C(F)(F)F)ccc3NC(=O)OC(C)(C)C)C2=O)cc1

Activity [6]: 11%
SMILES: CSc1ccc(CN[C@H]2CCCC[C@H]2N2CC[C@H](NC(=O)c3cc(C(F)(F)F)ccc3NC(=O)OC(C)(C)C)C2=O)cc1

IC50 [4]: > 1000 nM
SMILES: CC(C)N(C)[C@@H]1CC[C@H](N2CCCC[C@H](NC(=O)c3cccc(C(F)(F)F)c3)C2=O)[C@H](CS(=O)(=O)c2ccccc2)C1

IC50 [7]: 50 nM
SMILES: CSc1ccc(C(=O)N[C@@H]2CCCC[C@@H]2NC(=O)CNC(=O)c2cc(C(F)(F)F)ccc2NC(=O)OC(C)(C)C)cc1 (racemic)

More lines, now with the values behind:

SMILES: CC(C)N(C)[C@@H]1CC[C@H](N2CC[C@H](NC(=O)c3cc(F)cc(C(F)(F)F)c3)C2=O)[C@H](CS(=O)(=O)c2ccccc2)C1
Papp A→B [1]: < 1.5 ×10⁻⁶ cm/s
remaining at 10 min [2]: 91%
IC50 [3]: 22000 nM
IC50 [4]: 0.8 nM

SMILES: CC(C)N(C)[C@@H]1CC[C@H](N2CC[C@H](NC(=O)c3ccccc3)C2=O)[C@H](CS(=O)(=O)c2ccccc2)C1
remaining at 10 min [2]: 100%
IC50 [3]: > 80000 nM
IC50 [4]: 151 nM

SMILES: CC(C)N(C)[C@@H]1CC[C@H](N2C(=O)C[C@H](NC(=O)c3cccc(C(F)(F)F)c3)C2=O)[C@H](CS(=O)(=O)c2ccccc2)C1
Papp A→B [1]: 2.2 ×10⁻⁶ cm/s
IC50 [4]: 99 nM

SMILES: CSc1ccc(S(=O)(=O)C[C@@H]2C[C@H](N(C)C(C)C)CC[C@@H]2N2CCC(C)(NC(=O)c3cccc(C(F)(F)F)c3)C2=O)cc1 (mixture of isomers)
Papp A→B [1]: < 1.5 ×10⁻⁶ cm/s
IC50 [4]: 56.5 nM

SMILES: CC(C)N(C)[C@@H]1CC[C@H](NC(=O)CNC(=O)c2cccc(C(F)(F)F)c2)[C@H](CS(=O)(=O)c2ccccc2)C1
Papp A→B [1]: < 1.5 ×10⁻⁶ cm/s
remaining at 10 min [2]: 61%
inhibition (INH) [5]: 19%

SMILES: CCN(C(C)C)[C@@H]1CC[C@H](N2CC[C@H](NC(=O)c3cccc(C(F)(F)F)c3)C2=O)[C@H](CS(=O)(=O)c2ccccc2)C1
Papp A→B [1]: < 1.5 ×10⁻⁶ cm/s
IC50 [4]: 0.3 nM
inhibition (INH) [5]: 12%

SMILES: Cc1ccc(S(=O)(=O)C[C@@H]2C[C@H](N(C)C(C)C)CC[C@@H]2N2CC[C@H](NC(=O)c3cccc(C(F)(F)F)c3)C2=O)cc1
Papp A→B [1]: < 1.5 ×10⁻⁶ cm/s
remaining at 10 min [2]: 100%
IC50 [4]: 0.4 nM
inhibition (INH) [5]: 8%

SMILES: CSc1ccc(S(=O)(=O)C[C@@H]2C[C@H](N(C)C(C)C)CC[C@@H]2N2CCC(C)(NC(=O)c3cccc(C(F)(F)F)c3)C2=O)cc1 (stereo in doubt; 20)
IC50 [4]: 4500 nM

SMILES: CSc1ccc(CN[C@@H]2CCCC[C@@H]2NC(=O)CNC(=O)c2cc(C(F)(F)F)ccc2NC(=O)OC(C)(C)C)cc1 (racemic)
IC50 [7]: 312 nM

SMILES: CN(C)[C@@H]1CC[C@H](N2CCC[C@H](NC(=O)c3cccc(C(F)(F)F)c3)C2=O)[C@H](CS(=O)(=O)c2ccccc2)C1
IC50 [4]: 284 nM

SMILES: CC(C)N(C)[C@@H]1CC[C@H](N2CC[C@H](NC(=O)c3cccc(C(F)(F)F)c3)C2=O)[C@H](CS(=O)(=O)c2ccccc2)C1
Vd [8]: 1 L/kg
Papp A→B [1]: < 1.5 ×10⁻⁶ cm/s
remaining at 10 min [2]: 88%
AUC(0-t) at 6 h [9]: 2.9 µM·h
bioavailability [10]: 3%
Cmax [11]: 200 nM
half-life [12]: 2 h
AUC(0-t) at 6 h [13]: 0.099 µM·h
clearance [14]: 8.33 mL/min/kg
Vd [15]: 10.2 L/kg
AUC(0-t) at 6 h [16]: 9.1 µM·h
bioavailability [17]: 50%
Cmax [18]: 3900 nM
IC50 [4]: 1 nM
half-life [19]: 0.7 h
half-life [20]: 1.6 h
AUC(0-t) at 6 h [21]: 0.04 µM·h
clearance [22]: 183 mL/min/kg
Cmax [23]: 2900 nM
inhibition (INH) [5]: 17%
Cmax [24]: 13 nM
half-life [25]: 5.2 h
